From ChEMBL document CHEMBL1150046, “Three new cyclic peroxides from the marine sponge Plakortis aff simplex” (2003)

How the values were obtained:
Format in all cases: functional
LoVo [1] = test: Growth inhibition of human Doxorubicin-resistant LoVo cells after 72 hrs by SRB assay
In short: (§1)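 Cells kept in RPMI 1640 with 10% FBS, 2 mM L-glutamine, penicillin and streptomycin at 37 °C, 5% CO2. They were seeded at 5000 per well and allowed to attach in drug-free medium (24 h; also stated as 18 h). Compound dilutions in DMSO/EtOH were added for 72 h. Cells were fixed with cold TCA, stained with SRB, solubilised in Tris and read at 490 nm.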

SK-MEL-28 = test: Growth inhibition of human SK-MEL-28 cells after 72 hrs by SRB assay; conditions: SK-MEL-28, 72 h; in short: as §1
DU-145 = test: Growth inhibition of human DU145 cells after 72 hrs by SRB assay; conditions: DU-145, 72 h; in short: as §1
PANC-1 = test: Growth inhibition of human PANC1 cells after 72 hrs by SRB assay; conditions: PANC-1, 72 h; in short: as §1
SK-OV-3 = test: Growth inhibition of human SKOV3 cells after 72 hrs by SRB assay; conditions: SK-OV-3, 72 h; in short: as §1
LNCaP = test: Growth inhibition of human LNCAP cells after 72 hrs by SRB assay; in short: as §1
A549 = test: Growth inhibition of human A549 after 72 hrs by SRB assay; conditions: A549, 72 h; in short: as §1
SK-BR-3 = test: Growth inhibition of human SKBR3 cells after 72 hrs by SRB assay; conditions: SK-BR-3, 72 h; in short: as §1
LoVo [2] = test: Growth inhibition of human LoVo after 72 hrs by SRB assay; in short: as §1
HT-29 = test: Growth inhibition of human HT-29 cells after 72 hrs by SRB assay; conditions: HT-29, 72 h; in short: as §1
[3] = Growth inhibition of human IGROV cells after 72 hrs by SRB assay; in short: as §1
[4] = Growth inhibition of human IGROV-ET cells after 72 hrs by SRB assay; in short: as §1
K562 = test: Growth inhibition of human K562 cells after 72 hrs by SRB assay; conditions: K562, 72 h; in short: as §1
[5] = read-out: LC50 (the source's name)

`C[C@]1(CCCCCCCCCCc2ccccc2)C[C@](C)(CC(=O)O)OO1` [ANDAVADOIC ACID] gave a GI50 (LoVo [1]) of 539 nM, a TGI (LoVo [1]) of 951 nM and a CC50 (LoVo [1]; [5]) of 1680 nM. It also gave a GI50 (SK-MEL-28) of 698 nM, a TGI (SK-MEL-28) of 1140 nM and a CC50 (SK-MEL-28; [5]) of 1860 nM. It also gave a GI50 (DU-145) of 627 nM, a TGI (DU-145) of 991 nM and a CC50 (DU-145; [5]) of 1560 nM. It also gave a GI50 (PANC-1) of 526 nM, a TGI (PANC-1) of 961 nM and a CC50 (PANC-1; [5]) of 1750 nM. The GI50 (SK-OV-3) was 698 nM, the TGI (SK-OV-3) was 1120 nM and the CC50 (SK-OV-3; [5]) was 1810 nM. It also gave a GI50 (LNCaP) of 478 nM, a TGI (LNCaP) of 863 nM and a CC50 (LNCaP; [5]) of 1560 nM. The GI50 (A549) was 714 nM, the TGI (A549) was 1290 nM and the CC50 (A549; [5]) was 2330 nM. It also gave a GI50 (SK-BR-3) of 914 nM, a TGI (SK-BR-3) of 1690 nM and a CC50 (SK-BR-3; [5]) of 2660 nM. For the same molecule, the GI50 (LoVo [2]) was 635 nM, the TGI (LoVo [2]) was 1210 nM and the CC50 (LoVo [2]; [5]) was 2310 nM. It also gave a GI50 (HT-29) of 643 nM, a TGI (HT-29) of 1130 nM and a CC50 (HT-29; [5]) of 1980 nM. It also gave a GI50 [3] of 102 nM, a TGI [3] of 261 nM and a CC50 [3, 5] of 1830 nM. The GI50 [4] was 133 nM, the TGI [4] was 390 nM and the CC50 [4, 5] was 1340 nM. For the same molecule, the GI50 (K562) was 497 nM, the TGI (K562) was 1010 nM and the CC50 (K562; [5]) was 2070 nM.
